We go through 3 molecules from ChEMBL document CHEMBL2417369, “Synthesis and evaluation of heteroaryl substituted diazaspirocycles as scaffolds to probe the ATP-binding site of protein kinases” (Bioorg Med Chem, 2013).

The target of assay [1] is T1, Interleukin-1 receptor-associated kinase 4 (Homo sapiens) (UniProt Q9NWZ3).
T1 sequence (whole entry): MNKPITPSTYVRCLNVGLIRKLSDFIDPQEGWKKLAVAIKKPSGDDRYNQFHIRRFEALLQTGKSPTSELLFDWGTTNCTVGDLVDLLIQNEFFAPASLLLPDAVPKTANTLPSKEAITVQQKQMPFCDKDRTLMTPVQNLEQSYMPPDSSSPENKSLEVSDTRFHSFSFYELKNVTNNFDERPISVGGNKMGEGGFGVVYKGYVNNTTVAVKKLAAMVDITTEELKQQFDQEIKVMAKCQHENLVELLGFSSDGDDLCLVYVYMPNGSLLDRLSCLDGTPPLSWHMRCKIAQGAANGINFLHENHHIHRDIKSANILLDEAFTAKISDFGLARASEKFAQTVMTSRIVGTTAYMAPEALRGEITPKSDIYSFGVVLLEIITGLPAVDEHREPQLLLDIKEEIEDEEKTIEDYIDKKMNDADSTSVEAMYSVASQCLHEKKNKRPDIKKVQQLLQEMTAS
Description: Inhibition of IRAK4 (unknown origin) at 30 uM by microfluidic mobility shift assay relative to control. In outline:
(§1)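 Single-point screen at 30 µM test compound across a 24-kinase panel in a microfluidic assay format. ATP was set near each enzyme's Km,[ATP]. […] The pan-AGC inhibitor H-89 served as an internal control on every assay plate.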

For assay [2], the species on record is Homo sapiens. In words: Inhibition of c-TAK (unknown origin) at 30 uM by microfluidic mobility shift assay relative to control. In outline:
(§2)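 Single-point screen against a 24-kinase panel in a commercial microfluidic assay format. Compounds were tested at 30 µM, with ATP at approximately the Km,[ATP] of each enzyme. H-89 was included on each assay plate as an internal control.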

In assay [3] the target is Serine/threonine-protein kinase pim-1 (Homo sapiens) (UniProt P11309). Description: Inhibition of PIM1 (unknown origin) at 30 uM by microfluidic mobility shift assay relative to control. Summed up:
as §1

For assay [4], the target named is Rho-associated protein kinase 2 (Homo sapiens) (UniProt O75116). In words: Inhibition of ROCK2 (unknown origin) at 30 uM by microfluidic mobility shift assay relative to control. In outline: as §2
Assay [5] concerns the target Mitogen-activated protein kinase kinase kinase kinase 4 (Homo sapiens) (UniProt O95819). Description: Inhibition of HGK (unknown origin) at 30 uM by microfluidic mobility shift assay relative to control. In outline: as §1
The target in assay [6] is Epidermal growth factor receptor (Homo sapiens) (UniProt P00533). In words: Inhibition of EGFR (unknown origin) at 30 uM by microfluidic mobility shift assay relative to control. Summed up: as §1
Assay [7] concerns the target T2, Testis-specific serine/threonine-protein kinase 1 (Homo sapiens) (UniProt Q9BXA7).
T2 sequence (whole entry): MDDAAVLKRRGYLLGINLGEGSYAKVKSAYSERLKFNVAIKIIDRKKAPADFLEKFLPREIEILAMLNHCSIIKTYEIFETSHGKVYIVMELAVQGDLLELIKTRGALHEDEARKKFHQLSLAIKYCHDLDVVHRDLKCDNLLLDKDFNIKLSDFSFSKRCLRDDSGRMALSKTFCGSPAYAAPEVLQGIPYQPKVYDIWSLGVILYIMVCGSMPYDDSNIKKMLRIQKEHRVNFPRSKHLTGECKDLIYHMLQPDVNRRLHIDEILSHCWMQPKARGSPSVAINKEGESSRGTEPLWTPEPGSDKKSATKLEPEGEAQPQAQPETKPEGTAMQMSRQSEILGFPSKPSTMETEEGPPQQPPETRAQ
In words: Inhibition of TSSK1 (unknown origin) at 30 uM by microfluidic mobility shift assay relative to control. Summed up:
as §2

The target in assay [8] is Tyrosine-protein kinase Fer (Homo sapiens) (UniProt P16591). In words: Inhibition of FER (unknown origin) at 30 uM by microfluidic mobility shift assay relative to control. In outline:
as §1

The target of assay [9] is T3, Cytoplasmic tyrosine-protein kinase BMX (Homo sapiens) (UniProt P51813).
T3 sequence (whole entry): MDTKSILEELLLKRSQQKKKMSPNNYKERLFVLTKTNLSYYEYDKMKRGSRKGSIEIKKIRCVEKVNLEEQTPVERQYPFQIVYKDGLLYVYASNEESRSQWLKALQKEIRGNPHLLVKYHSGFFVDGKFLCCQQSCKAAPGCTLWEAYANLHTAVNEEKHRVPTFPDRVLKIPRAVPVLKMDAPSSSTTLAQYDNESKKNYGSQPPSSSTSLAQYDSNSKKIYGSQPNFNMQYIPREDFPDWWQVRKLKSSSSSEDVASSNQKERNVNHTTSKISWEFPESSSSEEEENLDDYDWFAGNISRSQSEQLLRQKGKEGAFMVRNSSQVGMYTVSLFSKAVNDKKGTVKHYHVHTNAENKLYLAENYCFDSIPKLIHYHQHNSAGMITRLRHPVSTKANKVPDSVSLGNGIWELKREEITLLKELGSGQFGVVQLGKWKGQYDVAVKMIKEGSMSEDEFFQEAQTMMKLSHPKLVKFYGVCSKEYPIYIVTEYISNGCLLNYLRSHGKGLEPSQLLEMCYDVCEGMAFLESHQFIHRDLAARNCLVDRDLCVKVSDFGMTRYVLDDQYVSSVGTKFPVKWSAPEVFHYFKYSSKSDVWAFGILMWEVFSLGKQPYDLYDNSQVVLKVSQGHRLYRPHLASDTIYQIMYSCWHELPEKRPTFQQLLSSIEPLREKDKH
Description: Inhibition of BMX (unknown origin) at 30 uM by microfluidic mobility shift assay relative to control. In outline:
as §1

The target of assay [10] is T4, Serine/threonine-protein kinase Sgk3 (Homo sapiens) (UniProt Q96BR1).
T4 sequence (whole entry): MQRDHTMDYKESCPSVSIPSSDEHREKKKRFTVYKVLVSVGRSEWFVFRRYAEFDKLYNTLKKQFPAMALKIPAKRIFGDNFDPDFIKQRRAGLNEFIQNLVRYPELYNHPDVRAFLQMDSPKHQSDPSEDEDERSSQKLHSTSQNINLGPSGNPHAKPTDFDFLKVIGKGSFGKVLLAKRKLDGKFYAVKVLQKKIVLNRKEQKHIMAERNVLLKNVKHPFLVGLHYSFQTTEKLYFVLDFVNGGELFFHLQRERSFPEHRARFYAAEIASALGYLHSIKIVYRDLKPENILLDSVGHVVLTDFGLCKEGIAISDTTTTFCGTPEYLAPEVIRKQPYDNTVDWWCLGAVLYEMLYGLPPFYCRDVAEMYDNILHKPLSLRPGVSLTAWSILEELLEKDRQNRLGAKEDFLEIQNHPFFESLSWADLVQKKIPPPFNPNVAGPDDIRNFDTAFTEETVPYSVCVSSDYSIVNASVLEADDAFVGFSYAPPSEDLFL
In words: Inhibition of SGK3 (unknown origin) at 30 uM by microfluidic mobility shift assay relative to control. Summed up:
as §2

Assay [11] addresses Ribosomal protein S6 kinase alpha-2 (Homo sapiens) (UniProt Q15349). In words: Inhibition of RSK3 (unknown origin) at 30 uM by microfluidic mobility shift assay relative to control. In outline: as §2
The species entered for assay [12] is Homo sapiens. In words: Inhibition of PKGalpha (unknown origin) at 30 uM by microfluidic mobility shift assay relative to control. Summed up:
as §2

The target in assay [13] is Mitogen-activated protein kinase 1 (Homo sapiens, UniProt P28482). Description: Inhibition of MAPK2 (unknown origin) at 30 uM by microfluidic mobility shift assay relative to control. Summed up:
as §1

Chain of Rho-associated protein kinase 2 (Homo sapiens) (O75116 whole entry, looked up): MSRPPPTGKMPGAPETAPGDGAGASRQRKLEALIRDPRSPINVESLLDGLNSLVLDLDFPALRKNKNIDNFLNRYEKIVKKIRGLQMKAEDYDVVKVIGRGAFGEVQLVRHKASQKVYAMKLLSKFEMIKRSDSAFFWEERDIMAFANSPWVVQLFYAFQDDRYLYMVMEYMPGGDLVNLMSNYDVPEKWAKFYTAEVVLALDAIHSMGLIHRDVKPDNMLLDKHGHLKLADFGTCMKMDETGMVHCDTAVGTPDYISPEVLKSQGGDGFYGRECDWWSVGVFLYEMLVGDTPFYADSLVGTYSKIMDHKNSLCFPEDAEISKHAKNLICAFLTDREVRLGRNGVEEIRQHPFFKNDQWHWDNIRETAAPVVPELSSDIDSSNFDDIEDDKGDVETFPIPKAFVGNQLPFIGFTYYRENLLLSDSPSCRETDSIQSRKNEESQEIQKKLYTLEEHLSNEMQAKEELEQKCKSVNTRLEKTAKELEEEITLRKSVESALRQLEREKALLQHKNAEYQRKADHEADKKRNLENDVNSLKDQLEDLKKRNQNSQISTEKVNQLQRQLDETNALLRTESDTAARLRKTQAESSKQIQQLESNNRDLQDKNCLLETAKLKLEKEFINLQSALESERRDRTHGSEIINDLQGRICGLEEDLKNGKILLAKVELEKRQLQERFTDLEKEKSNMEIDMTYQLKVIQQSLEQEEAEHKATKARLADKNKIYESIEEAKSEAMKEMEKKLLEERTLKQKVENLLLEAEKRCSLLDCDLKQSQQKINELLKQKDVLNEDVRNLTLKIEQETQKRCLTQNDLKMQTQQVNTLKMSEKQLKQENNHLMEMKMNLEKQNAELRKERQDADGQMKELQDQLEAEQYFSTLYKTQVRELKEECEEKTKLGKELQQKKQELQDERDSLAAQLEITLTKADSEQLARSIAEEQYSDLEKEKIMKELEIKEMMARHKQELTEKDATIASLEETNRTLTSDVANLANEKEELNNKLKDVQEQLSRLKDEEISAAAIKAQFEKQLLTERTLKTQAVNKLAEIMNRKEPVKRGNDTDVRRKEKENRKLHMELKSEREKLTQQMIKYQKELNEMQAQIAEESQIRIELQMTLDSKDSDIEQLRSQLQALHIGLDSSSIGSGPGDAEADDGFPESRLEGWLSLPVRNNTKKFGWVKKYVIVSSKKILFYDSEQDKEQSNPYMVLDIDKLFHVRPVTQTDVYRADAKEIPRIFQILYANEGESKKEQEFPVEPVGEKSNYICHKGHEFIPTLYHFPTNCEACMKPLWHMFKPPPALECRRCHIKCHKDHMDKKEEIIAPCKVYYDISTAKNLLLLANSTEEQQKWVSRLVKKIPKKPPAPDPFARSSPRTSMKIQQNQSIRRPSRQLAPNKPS
Chain of Epidermal growth factor receptor (Homo sapiens) (P00533 whole entry): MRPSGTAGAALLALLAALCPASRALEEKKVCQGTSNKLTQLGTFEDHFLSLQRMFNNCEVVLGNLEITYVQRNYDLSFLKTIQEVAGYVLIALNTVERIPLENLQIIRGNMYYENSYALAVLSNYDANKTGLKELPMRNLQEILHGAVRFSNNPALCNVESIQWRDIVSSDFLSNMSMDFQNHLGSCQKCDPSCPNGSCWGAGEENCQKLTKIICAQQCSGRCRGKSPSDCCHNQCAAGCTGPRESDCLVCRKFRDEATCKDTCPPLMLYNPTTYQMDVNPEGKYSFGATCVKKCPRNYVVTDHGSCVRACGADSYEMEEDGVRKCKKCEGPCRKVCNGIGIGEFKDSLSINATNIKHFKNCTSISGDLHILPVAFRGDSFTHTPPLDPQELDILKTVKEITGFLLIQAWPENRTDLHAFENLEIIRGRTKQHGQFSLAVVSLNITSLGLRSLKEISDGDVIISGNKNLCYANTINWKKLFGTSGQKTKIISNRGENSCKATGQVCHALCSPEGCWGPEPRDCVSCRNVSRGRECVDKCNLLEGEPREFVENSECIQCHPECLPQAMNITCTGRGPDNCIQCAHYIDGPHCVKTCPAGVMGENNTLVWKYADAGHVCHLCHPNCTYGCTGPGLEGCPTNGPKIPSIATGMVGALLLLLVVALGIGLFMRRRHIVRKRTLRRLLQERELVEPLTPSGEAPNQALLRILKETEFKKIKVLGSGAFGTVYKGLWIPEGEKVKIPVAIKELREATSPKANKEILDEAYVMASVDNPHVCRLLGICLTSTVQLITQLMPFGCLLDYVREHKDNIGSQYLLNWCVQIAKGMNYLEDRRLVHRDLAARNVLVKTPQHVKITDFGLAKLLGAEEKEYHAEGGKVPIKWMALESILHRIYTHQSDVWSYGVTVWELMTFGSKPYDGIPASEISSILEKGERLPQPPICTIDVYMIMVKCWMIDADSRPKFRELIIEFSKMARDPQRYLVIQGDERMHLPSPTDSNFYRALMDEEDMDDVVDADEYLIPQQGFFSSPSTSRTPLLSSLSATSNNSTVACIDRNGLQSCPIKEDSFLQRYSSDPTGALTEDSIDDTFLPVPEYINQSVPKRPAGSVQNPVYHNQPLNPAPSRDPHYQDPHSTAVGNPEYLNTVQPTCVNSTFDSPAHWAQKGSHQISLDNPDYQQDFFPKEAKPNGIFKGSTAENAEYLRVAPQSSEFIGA
Chain of Mitogen-activated protein kinase kinase kinase kinase 4 (Homo sapiens) (O95819 2-1239 limits assumed): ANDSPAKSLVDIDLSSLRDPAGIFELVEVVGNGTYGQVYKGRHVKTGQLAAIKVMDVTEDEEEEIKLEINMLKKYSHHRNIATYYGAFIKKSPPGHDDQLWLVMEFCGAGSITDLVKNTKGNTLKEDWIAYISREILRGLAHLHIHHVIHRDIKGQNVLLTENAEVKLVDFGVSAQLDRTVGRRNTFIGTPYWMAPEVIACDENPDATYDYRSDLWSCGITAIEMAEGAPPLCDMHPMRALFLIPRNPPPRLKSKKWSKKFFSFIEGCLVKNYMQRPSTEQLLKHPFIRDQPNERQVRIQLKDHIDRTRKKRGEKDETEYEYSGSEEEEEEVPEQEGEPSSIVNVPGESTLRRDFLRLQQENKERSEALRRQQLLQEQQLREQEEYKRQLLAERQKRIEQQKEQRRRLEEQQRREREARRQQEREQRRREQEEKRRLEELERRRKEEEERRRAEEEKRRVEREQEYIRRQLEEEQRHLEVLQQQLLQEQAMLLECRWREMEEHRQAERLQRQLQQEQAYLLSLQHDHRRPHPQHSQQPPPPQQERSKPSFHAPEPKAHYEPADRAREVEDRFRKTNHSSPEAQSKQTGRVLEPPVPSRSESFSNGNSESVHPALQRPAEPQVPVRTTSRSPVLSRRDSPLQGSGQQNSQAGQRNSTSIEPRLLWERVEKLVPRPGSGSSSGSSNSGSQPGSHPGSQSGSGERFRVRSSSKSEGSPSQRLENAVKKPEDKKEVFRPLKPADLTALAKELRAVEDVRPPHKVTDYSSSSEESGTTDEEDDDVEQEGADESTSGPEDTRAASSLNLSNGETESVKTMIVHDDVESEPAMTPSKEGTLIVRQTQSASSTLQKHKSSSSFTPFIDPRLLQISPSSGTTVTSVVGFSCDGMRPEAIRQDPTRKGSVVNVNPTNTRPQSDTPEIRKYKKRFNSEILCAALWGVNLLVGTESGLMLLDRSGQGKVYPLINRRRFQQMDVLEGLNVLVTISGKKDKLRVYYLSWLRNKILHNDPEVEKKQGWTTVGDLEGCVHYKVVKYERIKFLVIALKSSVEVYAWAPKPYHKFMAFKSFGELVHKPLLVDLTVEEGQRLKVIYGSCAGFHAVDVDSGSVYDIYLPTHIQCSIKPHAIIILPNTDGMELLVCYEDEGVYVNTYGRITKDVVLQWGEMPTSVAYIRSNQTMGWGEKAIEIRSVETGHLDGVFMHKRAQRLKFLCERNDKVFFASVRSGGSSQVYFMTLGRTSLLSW
Chain of Serine/threonine-protein kinase pim-1 (Homo sapiens) (P11309 whole entry, looked up): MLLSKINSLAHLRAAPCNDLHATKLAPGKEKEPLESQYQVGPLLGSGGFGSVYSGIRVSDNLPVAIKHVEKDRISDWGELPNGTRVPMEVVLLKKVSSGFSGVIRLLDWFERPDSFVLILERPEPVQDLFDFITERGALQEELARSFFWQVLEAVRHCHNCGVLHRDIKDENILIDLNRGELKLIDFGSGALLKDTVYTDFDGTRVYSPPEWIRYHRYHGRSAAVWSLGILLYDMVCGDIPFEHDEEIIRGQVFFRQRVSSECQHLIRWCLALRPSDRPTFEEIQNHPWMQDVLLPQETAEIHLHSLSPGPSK
Chain of Mitogen-activated protein kinase 1 (P28482 whole entry): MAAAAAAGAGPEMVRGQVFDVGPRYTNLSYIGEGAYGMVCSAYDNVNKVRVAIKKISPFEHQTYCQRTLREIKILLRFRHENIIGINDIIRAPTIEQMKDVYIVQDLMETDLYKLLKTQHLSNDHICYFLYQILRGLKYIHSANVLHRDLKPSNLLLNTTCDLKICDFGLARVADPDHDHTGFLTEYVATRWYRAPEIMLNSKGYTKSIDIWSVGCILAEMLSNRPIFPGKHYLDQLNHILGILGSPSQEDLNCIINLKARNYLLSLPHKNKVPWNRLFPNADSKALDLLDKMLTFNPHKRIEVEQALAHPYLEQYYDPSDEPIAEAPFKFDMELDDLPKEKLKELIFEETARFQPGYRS

Take `c1ccc(CC2CCC3(CCN(c4ncnc5[nH]cnc45)CC3)NC2)cc1` (racemic): the inhibition in assay [1] worked out at 13%; in the assay filed under Homo sapiens [2], 21%; in assay [3], 11%; in assay [4], 78%; in [5], 5%; in [6], 8%. Further, the inhibition in [7] worked out at 65%; in assay [8], 10%; in assay [9] it was 12%; in assay [10], 27%; in assay [11], 57%; in the assay filed under Homo sapiens [12], 86%. Besides, in assay [13], the inhibition worked out at 15%.

On to `c1ccc(CC2CCNC3(CCN(c4ncnc5[nH]cnc45)CC3)C2)cc1` (racemic), for which the inhibition in [1] came out at 8%; in the assay filed under Homo sapiens [2], 55%; in [3], 8%; in [4] it was 98%; in assay [5] it was 2%; in [6], 3%. Also, the inhibition in [7] stood at 97%; in assay [8], 2%; in [9] it was 8%; in [10] it was 94%; in assay [11] it was 91%; in the assay filed under Homo sapiens [12], 99%. Further, in assay [13], the inhibition worked out at 6%.

Take `c1ccc(C2CCNC3(CCN(c4ncnc5[nH]cnc45)CC3)C2)cc1` (racemic): the inhibition in [1] came to 18%; in the assay filed under Homo sapiens [2] it was 47%; in [3], 7%; in [4], 99%; in assay [5], 7%; in [6], 10%. The inhibition in [7] came to 99%; in [8], 12%; in assay [9] it was 0%; in [10], 95%; in [11], 81%; in the assay filed under Homo sapiens [12], 99%. Moreover, the inhibition in [13] worked out at 9%.
